This is an account of results in publication PMC12079591 (ACS Omega, 2025).

Where two headings read alike, the source gives them in different places.

One data set deals with NUGC-3. Put plainly: Cell proliferation assay. The format is cell-based. Particulars: read-out: IC50 NUGC-3; gastric carcinoma; mean ± SD (n ≥ 2). The method in brief:
(§1)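 Mycoplasma-negative, STR-authenticated cells were seeded at 4000−6000/well and kept overnight at 37 °C, 5% CO2. Graded test compound concentrations or solvent control were added to triplicate wells. Adherent lines were read by SRB (OD 510 nm) and suspension lines by MTT (OD 570 nm). IC50 was obtained by nonlinear regression. Results are means ± SD (n ≥ 2).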

Another data set has as its system MDA-MB-231. Put plainly: Cell proliferation assay. Format: cell-based, human. To be noted: read-out: IC50 MDA-MB-231; breast carcinoma; mean ± SD (n ≥ 2). The method in brief: as §1
Another data set deals with HCT116. In words: Cell proliferation assay. The format is cell-based. Particulars: read-out: IC50 HCT116; colorectal carcinoma; mean ± SD (n ≥ 2). The method in brief: as §1
A further data set has as its system MV-4-11. In words: Cell proliferation assay. Format: cell-based. Particulars: read-out: IC50 MV-4-11; acute myeloid leukemia; mean ± SD (n ≥ 2). In a few lines:
as §1

Data set [1] concerns cyclin A2, cyclin B1, and cyclin D1. In words: Western blot of cell cycle-related proteins. Particulars: MDA-MB-231 and PC-3 cells, 24 h, dose-dependent. The format is cell-based, human. In a few lines:
(§2)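 MDA-MB-231 and PC-3 cells were seeded in 12-well plates overnight, then exposed to a concentration gradient of test compound. Cells were lysed in SDS sample buffer, and equal protein amounts were run on SDS-PAGE and transferred to PVDF. Membranes were probed with primary antibodies, then HRP-conjugated secondary antibodies, and detected by ECL chemiluminescence.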

The subject of the next data set is A-431. Put plainly: Cell proliferation assay. The format is cell-based. Particulars: read-out: IC50 A-431; squamous cell carcinoma; mean ± SD (n ≥ 2). In a few lines: as §1
The subject of the next data set is DOHH2. In words: Cell proliferation assay. The format is cell-based. To be noted: read-out: IC50 DOHH2; diffuse large B cell lymphoma; mean ± SD (n ≥ 2). The method in brief: as §1
The subject of another data set is KATO III. In words: Cell proliferation assay. The format is cell-based. Particulars: read-out: IC50 KATO III; gastric carcinoma; mean ± SD (n ≥ 2). In a few lines:
as §1

Another data set has as its system NCI-H460. Put plainly: Cell proliferation assay. Particulars: read-out: IC50 NCI-H460; lung carcinoma; mean ± SD (n ≥ 2). The format is cell-based. In a few lines:
as §1

For another data set, the system named is PC-3. In words: Cell proliferation assay. Particulars: read-out: IC50 PC-3; prostate carcinoma; mean ± SD (n ≥ 2). The format is cell-based, human. The method in brief: as §1
A further data set deals with MDA-MB-231 cells. In words: Cell cycle analysis by flow cytometry. Format: cell-based, human. Particulars: MDA-MB-231, 24 h treatment. The method in brief:
(§3)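 Cells were seeded in 12-well plates overnight, then exposed to test compound for 24 h. Cells were trypsinized, washed in cold PBS and fixed overnight in 70% ethanol at −20 °C. After two PBS washes they were stained 30 min at 37 °C with 50 μg/mL propidium iodide plus 20 μg/mL RNase A. About 10,000 cells were acquired by flow cytometry. Results are means ± SD; two-tailed unpaired t test.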

The next data set has as its system PC-3 cells. Put plainly: Cell cycle analysis by flow cytometry. The format is cell-based, human. To be noted: PC-3, 24 h treatment. In a few lines:
as §3

In a further data set the test system is K562. Put plainly: Cell proliferation assay. The format is cell-based. Particulars: read-out: IC50 K562, mean ± SD (n ≥ 2). In a few lines: as §1
A further data set has as its system H1975. In words: Cell proliferation assay. The format is cell-based. To be noted: read-out: IC50 H1975; lung carcinoma; mean ± SD (n ≥ 2). The method in brief:
as §1

For another data set, the system named is K562/ADR. In words: Cell proliferation assay, multidrug-resistant K562/ADR. The format is cell-based. In a few lines:
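K562/ADR cells were derived from parental K562 by stepwise increases in ADR concentration. Proliferation was measured by the SRB (adherent) or MTT (suspension) method: 4000−6000 cells/well seeded overnight at 37 °C, 5% CO2, graded test compound in triplicate wells. IC50 was obtained by nonlinear regression. The resistance factor compares K562/ADR with parental K562. Results are means ± SD (n ≥ 2).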

Data set [2] can be described thus: Boron biodistribution of compound 1d by ICP-mass. The format is in vivo, mice. To be noted: 3 h postinjection. In a few lines: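 Mice bearing subcutaneous tumours got a single intraperitoneal injection of 2 mg test compound in saline/DMSO and were sacrificed at 3 h. Blood was taken by cardiac puncture, and major organs and tumour were harvested and weighed. Tissue was digested 2 days at room temperature in 1 mL 1:1 concentrated H2SO4/HNO3, diluted 100-fold in water and filtered (0.22 μm). Boron was measured by ICP-OES and ICP-MS as μg/g tissue.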

A further data set relates to MDR1. In words: Western blot of MDR1 in K562/ADR. Format: cell-based. Particulars: 48 h, concentration-dependent. In a few lines: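 K562 and K562/ADR cells were seeded in 12-well plates overnight and treated with a concentration gradient of test compound for 48 h. Lysates in SDS sample buffer (equal protein) were separated by SDS-PAGE and transferred to PVDF. MDR1 was probed with primary and HRP-conjugated secondary antibodies and detected by ECL.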

In a further data set the test system is HPAF-II. Put plainly: Cell proliferation assay. Particulars: read-out: IC50 HPAF-II; pancreatic carcinoma; mean ± SD (n ≥ 2). The format is cell-based. The method in brief: as §1
The subject of a further data set is SUDHL-4. Put plainly: Cell proliferation assay. Format: cell-based. Particulars: read-out: IC50 SUDHL-4; diffuse large B cell lymphoma; mean ± SD (n ≥ 2). The method in brief:
as §1

For data set [3], the system named is P-AKT, P-STAT3, P-STAT5, P-P38. Put plainly: Western blot of JAK/STAT5, PI3K/AKT and p38 MAPK pathways. Particulars: MDA-MB-231 and PC-3 cells, 24 h, concentration-dependent. The format is cell-based, human. In a few lines: as §2
The conditions of data set [4]: 1 h postinjection; cited from earlier work.

Turning to “3-(1,2-Dicarba-closo-dodecarboranyl)-7-hydroxy-4H-chromen-4-one [Compound 1d]”, the IC50 in the data set with NUGC-3 worked out at 3.36 ± 0.02 µM; in the data set with MDA-MB-231, 5.59 ± 1.82 µM; in the data set on HCT116, 3.42 ± 0.22 µM; in the data set with MV-4-11, 4.25 ± 0.34 µM; in the data set with A-431, 4.09 ± 0.46 µM; with DOHH2 it was 2.78 ± 0.26 µM. The IC50 in the data set with KATO III was found to be 4.38 ± 0.04 µM; in the data set on NCI-H460, 4.24 ± 0.9 µM; in the data set on PC-3 it was 5.24 ± 1.9 µM; in the data set on K562 (chronic myeloid leukemia) it was 5.29 ± 0.86 µM; with K562 (parental cell line) it was 5.29 ± 0.861 µM; in the data set on H1975, 5.27 ± 0.63 µM. Further, the IC50 with K562/ADR (read-out: IC50 K562/ADR, multidrug-resistant subline, mean ± SD (n ≥ 2)) was determined as 4.91 ± 0.094 µM; in the data set on HPAF-II, 3.56 ± 0.38 µM; in the data set with SUDHL-4, 5.4 ± 0.48 µM. Besides, in data set [1], the “expression of cyclin A2, cyclin B1, and cyclin D1” value was “downregulated”. Moreover, the “effect on cell cycle distribution” value in the data set on MDA-MB-231 cells and with PC-3 cells was “caused G0/G1 cell cycle arrest” in each case. Further, the “RF (resistance factor)” value with K562/ADR (K562/ADR versus K562) was 0.93. Further, the “brain/blood uptake ratio (boron)” value in [2] was 0.45. In data set [2] (2 mg intraperitoneal, mice), the “boron content in blood” value stood at 2.28 ± 0.99 µg/g. Moreover, in [2] (2 mg intraperitoneal, mice), the “boron content in brain” value was 1.03 ± 0.43 µg/g. Moreover, the “boron content in liver” value in data set [2] (2 mg intraperitoneal, mice) stood at 56.37 ± 4.71 µg/g. Moreover, in data set [2] (2 mg intraperitoneal, mice), the “boron content in pancreas” value amounted to 40.74 ± 4.67 µg/g. Further, the “boron content in tumor” value in data set [2] (2 mg intraperitoneal, mice) came out at 2.18 ± 1.18 µg/g. In the data set on MDR1, the “expression of MDR1” value is “significantly inhibited”. In addition, in data set [3], the P-P38 expression entry was “upregulating”. In [3], the “expression of P-AKT, P-STAT3, and P-STAT5” value is on record as “reduced”.
For `O=C([O-])CN(CCN(CC(=O)[O-])Cc1cc(CCC(=O)NCCCCCC(=O)NCCCC[C@H](NC(=O)N[C@@H](CCC(=O)O)C(=O)O)C(=O)O)ccc1[O-])Cc1cc(CCC(=O)O)ccc1[O-].[68Ga+3].[OH3+]` [^68Ga-PSMA11], in data set [4], the brain uptake was 0.013 ± 0.004 % ID/g.
